Experimental findings from ChEMBL document CHEMBL1124572, “Synthesis and biological activity of novel carbacyclins having bicyclic substituents on the omega-chain” (J Med Chem, 1989) are described below.

Converted amounts (≈) assume the structure as drawn. The source made the active and inactive calls. The rule behind the calls is not given here.

Assay [1] deals with Rattus norvegicus. The assay is described as follows: Dose that reduces mean blood pressure by 15 mmHg (peak effect) in rat administered intravenously. It counts as functional. In a few lines:
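Male Wistar rats (200–300 g) were anesthetized with urethane. Compound was given iv via the femoral vein, and blood pressure was recorded by transducer through a femoral artery catheter. MBP15 is the dose lowering mean blood pressure by 15 mmHg at peak effect, derived by linear regression from three dose groups of five or six animals (mean ± SEM).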

Assay [2] is filed under the species Rattus norvegicus. The assay is described as follows: Antiaggregatory activity is expressed as dose that inhibit rat platelet aggregation induced by collagen by 50% of that of the control. It counts as functional. An outline of the steps: (§1)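 Male Wistar rats (250–350 g) under ether anesthesia were bled from the abdominal aorta into 0.1 volume 3.13% sodium citrate. Aggregation was induced by collagen (final 5 μg/mL) and read in an aggregometer at 37 °C with stirring. The IC50 is the concentration inhibiting aggregation by 50% versus control, derived by linear regression from three dose groups of five or six animals (mean ± SEM).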

The subject of assay [3] is Rattus norvegicus. The experiment in a line: Inhibition of ethanol induced gastric lesions in the rat following p.o. administration. It counts as functional. To be noted: Stomach, po. An outline of the steps: (§2)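 Male Sprague-Dawley rats (200–300 g) were fasted 24 h and dosed orally at 2 mL/kg, 30 min before 1 mL of 100% ethanol per rat. Animals were killed 1 h later, and stomachs were formalin-fixed, opened along the greater curvature and examined for lesions. ED50 is the dose giving 50% lesion inhibition versus control, derived by linear regression from three dose groups of eight rats each.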

Assay [4] is filed under the species Rattus norvegicus. The assay is described as follows: Relative potency for hypotension in rats. It counts as functional.
For assay [5], the species on record is Rattus norvegicus. The assay is described as follows: Relative potency for organ protection in rats. It counts as functional. An outline of the steps: (§3)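 Relative potencies were calculated against PGE2 from the rat oral ED50 for ethanol-induced gastric lesions and the iv MBP15 hypotension dose. The ratio is organ-protective relative potency divided by hypotensive relative potency, with PGE2 set to 1.0.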

Assay [6] can be described thus: Ratio of relative potencies of organ protection/ hypotension to that of PGE-2 in rats. It counts as functional. In a few lines: as §3
The species named for assay [7] is Rattus norvegicus. The experiment in a line: Relative potency for hypotension. It counts as functional.
The species entered for assay [8] is Rattus norvegicus. The assay is described as follows: Relative potency for antiaggregation. It counts as functional. An outline of the steps:
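Antiaggregation relative potency was calculated against PGI2 from the IC50 for collagen-induced (5 μg/mL) aggregation of citrated rat blood, measured at 37 °C.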

The subject of assay [9] is Rattus norvegicus. The assay is described as follows: Organ-protective activity is expressed as dose that inhibits 50 percent of ethanol-induced gastric lesions of control orally in rat; No effect. It counts as functional, organism-based. The note with it: Stomach. In a few lines: as §2
Assay [10] concerns Rattus norvegicus. The experiment in a line: Inhibition of ethanol induced gastric lesions in the rat following p.o. administration; No effect. It counts as functional, organism-based. To be noted: Stomach. In a few lines:
as §2

The species entered for assay [11] is Rattus norvegicus. The assay is described as follows: Antiaggregatory activity is expressed as dose that inhibit rat platelet aggregation induced by collagen by 50% of that of the control; No effect. It counts as functional. In a few lines:
as §1

The species entered for assay [12] is Rattus norvegicus. The assay is described as follows: Relative potency for organ protection. It counts as functional. In a few lines: as §3
The nature of assay [13]: Ratio of relative potencies of antiaggregation/ hypotension to that of PGI-2 Na in rats.

Take `O=C(O)CCC/C=C1\CC2C[C@@H](O)[C@H](/C=C/[C@@H](O)C3Cc4ccc(Cl)cc4C3)C2C1` (some centres undefined): the “Dose lowering mean blood pressure by 15 mmHg” value in assay [1] is more than 0.1 mg/kg. Further, 0.407 µg/mL (≈ 0.945 µM) corresponded to half-maximal inhibition in assay [2] (IC50). The 50% effective dose (ED50) in assay [3] was more than 0.3 mg/kg.
On to `O=C(O)CCC/C=C1\CC2C[C@@H](O)[C@H](/C=C/[C@@H](O)c3ccc4c(c3)OCCO4)C2C1` (some centres undefined), for which, in assay [1], the “Dose lowering mean blood pressure by 15 mmHg” value is more than 0.1 mg/kg. The IC50 in assay [2] was more than 1 µg/mL. Further, the ED50 in assay [3] was more than 0.3 mg/kg.
Take `COc1ccc2c(c1)OCC([C@H](O)/C=C/[C@@H]1C3C/C(=C/CCCC(=O)O)CC3C[C@H]1O)O2` (some centres undefined): the figures for the Relative potency in assay [4] and in [5] were 0.3 and 16.2, respectively. Besides, the “Dose lowering mean blood pressure by 15 mmHg” value in assay [1] worked out at 0.0035 mg/kg. Besides, the IC50 in [2] was determined as 0.355 µg/mL (≈ 0.799 µM). For the same molecule, in [6], the Ratio came out at 47.6. In assay [3], this molecule gave an ED50 of 0.0021 mg/kg.
In the case of `CCCCC[C@H](O)/C=C/[C@@H]1[C@H]2C/C(=C/CCCC(=O)[O-])O[C@H]2C[C@H]1O.[Na+]` [EPOPROSTENOL SODIUM], the Relative potency in assay [7] and in assay [8] was 1 each time. The “Dose lowering mean blood pressure by 15 mmHg” value in assay [1] worked out at 0.0003 mg/kg. The midpoint of inhibition in assay [2], the IC50, lay at 0.0034 µg/mL. In addition, the ED50 entry in [9] was “inactive”.
Consider `CC1([C@H](O)/C=C/[C@@H]2C3CC(CCOCC(=O)O)=C[C@H]3C[C@H]2O)Cc2ccccc2C1` (some centres undefined), for which the “Dose lowering mean blood pressure by 15 mmHg” value in assay [1] was determined as 0.002 mg/kg. Moreover, the IC50 in assay [2] was found to be 0.0692 µg/mL (≈ 0.168 µM). This molecule displayed an ED50 in assay [3] of 0.006 mg/kg.
For `OCCCC/C=C1\CC2C[C@@H](O)[C@H](/C=C/[C@@H](O)C3Cc4ccccc4C3)C2C1` (some centres undefined), the “Dose lowering mean blood pressure by 15 mmHg” value in assay [1] was more than 0.1 mg/kg. The IC50 in assay [2] is more than 1 µg/mL. Also, the ED50 in assay [3] stood at 0.0536 mg/kg.
On to `O=C(O)CCC/C=C1\CC2C[C@@H](O)[C@H](/C=C/[C@@H](O)c3ccc4c(c3)CCC4)C2C1` (some centres undefined), for which the “Dose lowering mean blood pressure by 15 mmHg” value in [1] was more than 0.1 mg/kg. The IC50 in assay [2] is more than 1 µg/mL. Moreover, the ED50 entry in [10] was “No effect”.
For `CCCCC[C@H](O)/C=C/[C@H]1[C@H](O)CC(=O)[C@@H]1C/C=C\CCCC(=O)O` [DINOPROSTONE], the IC50 entry in [11] is “Not Active”. Further, the Relative potency in [7] and in assay [12] was 1 throughout. In assay [1], the “Dose lowering mean blood pressure by 15 mmHg” value was found to be 0.0012 mg/kg. For the same molecule, the ED50 in assay [3] stood at 0.0341 mg/kg.
For `CC1([C@H](O)/C=C/[C@@H]2C3C/C(=C/CCCC(=O)O)CC3C[C@H]2O)Cc2ccccc2C1` (some centres undefined), the “Dose lowering mean blood pressure by 15 mmHg” value in [1] is 0.0053 mg/kg. In assay [2], the IC50 was determined as 0.0302 µg/mL (≈ 0.0736 µM). In assay [3], the ED50 was 0.0452 mg/kg.
For `O=C(O)CCC/C=C1\CC2C[C@@H](O)[C@H](/C=C/[C@@H](O)CC3COc4ccccc4O3)C2C1` (some centres undefined), in [1], the “Dose lowering mean blood pressure by 15 mmHg” value was found to be 0.044 mg/kg. In addition, 0.324 µg/mL (≈ 0.755 µM) corresponded to half-maximal inhibition in [2] (IC50). Moreover, the ED50 in assay [3] was more than 0.3 mg/kg.
`O=C(O)CCC/C=C1\CC2C[C@@H](O)[C@H](/C=C/[C@@H](O)C3CCc4ccccc43)C2C1` (some centres undefined): the “Dose lowering mean blood pressure by 15 mmHg” value in [1] was more than 0.1 mg/kg. In [2], this molecule had a 50% inhibitory concentration (IC50) of more than 1 µg/mL. Besides, the ED50 entry in assay [10] was “No effect”.
Turning to `O=C(O)CCC/C=C1\CC2C[C@@H](O)[C@H](C#C[C@@H](O)C3Cc4ccccc4C3)C2C1` (some centres undefined), the Relative potency in assay [4] was 0.9; in [5] it was 20.1; in assay [8], 0.42. In addition, the “Dose lowering mean blood pressure by 15 mmHg” value in assay [1] was found to be 0.0013 mg/kg. Besides, the Ratio in [13] is 1.8; in assay [6] it was 21.8. Besides, the IC50 in assay [2] was 0.0082 µg/mL (≈ 0.0208 µM). Also, the ED50 in [3] was 0.0017 mg/kg.
On to `COc1ccc2c(c1)OCC([C@H](O)/C=C/[C@@H]1C3C/C(=C/COCC(=O)O)CC3C[C@H]1O)O2` (some centres undefined), for which, in [1], the “Dose lowering mean blood pressure by 15 mmHg” value worked out at 0.0062 mg/kg. This molecule came in with an IC50 in assay [2] of more than 1 µg/mL. In addition, in [10], the ED50 result is “No effect”.
Consider `CC1([C@H](O)/C=C/[C@@H]2C3C/C(=C/COCC(=O)O)CC3C[C@H]2O)Cc2ccccc2C1` (some centres undefined), for which, in assay [1], the “Dose lowering mean blood pressure by 15 mmHg” value came to 0.0076 mg/kg. In addition, the IC50 in [2] turned out to be 0.118 µg/mL (≈ 0.286 µM). The ED50 in assay [3] is 0.0397 mg/kg.

By IC50 is commonly meant the midpoint of a concentration-inhibition curve. A lower IC50 goes with higher potency. For orientation: ED50 means the midpoint of the dose-response relation.
